Results of several laboratories.
Each line is one published result; the experiments were not run side by side.
Target: Cannabinoid receptor 2 (CNR2, Homo sapiens, UniProt P34972)

COCc1c(-c2cc3cc(C)cc(OC)c3s2)c2c(N)ncnn2c1CN1CCNC(=O)C1  inhibition (ligand displacement, radioligand; 10 µM): 2%
CN(CCN1CCC(OC(=O)Nc2ccccc2-c2ccccc2)CC1)C(=O)c1ccc(CN2CCC(C(N)=O)CC2)cc1  inhibition (ligand displacement, radioligand; 1 µM): -2%
O=C(Nc1cccnn1)N1CCN([C@@H]2CCOc3cc(C(F)(F)F)ccc32)CC1  inhibition (ligand displacement; 20 µM): 23%
CCOC(=O)C(CC)(CCCSCCOCCOCCNc1ccc([N+](=O)[O-])c2nonc12)NC(=O)c1ccc(C2CC2)c(Cc2ccc(F)cc2)n1 (racemic)  Emax (cAMP, agonist): 100%
Clc1ccc2c(C3CCN(CCc4c[nH]c5ccccc45)CC3)c[nH]c2c1  inhibition (ligand displacement, radioligand; 10 µM): 11%
COc1ccc(S(=O)(=O)N2CCCCC2)cc1C  inhibition (ligand displacement, radioligand; 10 µM): < 30%
CCOC(=O)C(CC)(CCCSCCOCCOCCOCCOCCNC(=O)OC(C)(C)C)NC(=O)c1ccc(C2CC2)c(Cc2ccc(F)cc2)n1 (centres unmarked)  Emax (cAMP, agonist): 91%
COc1cccc2c(C(=O)c3cccc4ccccc34)cn(CCN3CCOCC3)c12  inhibition (ligand displacement, radioligand; 1 µM, cell membranes): 100%
